# Measurements from ChEMBL document CHEMBL1124378, “Synthesis and pharmacological evaluation of a series of 4-piperazinylpyrazolo[3,4-b]- and -[4,3-b][1,5]benzodiazepines as potential anxiolytics” (J Med Chem, 1989).
# Assays:
# Rattus norvegicus [1] = species on record: Rattus norvegicus; assay: Compound behavior in rat; assay type: functional; design: unit not given here
# Summary of the method: (§1)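 Olac-Wistar rats (180-190 g), eight per group, dosed orally, front paws placed on a 1.5-cm rod 7 cm above the table. Tested at 0.5, 1, 1.5, 2, 3, 4 and 5 h, up to 20 min hold. Each animal's maximum score (0-5 by time held) was summed, giving a group maximum of 40.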
# Mus musculus [2] = assay: Compound administered perorally was evaluated for the hypothermia (rectal temperature ) in mice; assay type: functional
# Summary of the method: (§2)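 Groups of three CFW mice (21-23 g) received oral compound in water or 0.5% carboxymethylcellulose. Rectal temperature was taken at 0.25, 2.5 and 5.0 h. Mean change from the group's initial mean was summed over the three times. Hypothermia scored if the summed reduction was >4 °C.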
# Rattus norvegicus [3] = assay: Compound administered perorally was evaluated for the conditioned avoidance response in rats; assay type: functional
# Summary of the method: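 Olac-Wistar rats (120-130 g) trained to cross a shuttle box on a 5-s buzzer, with mild shock if no response within 1 s after it ends. Only high-responders used. Groups of five were dosed orally in water or 0.5% carboxymethylcellulose 1 h 50 min before testing. After 10-min habituation they were tested 20 min. Blockade = shocks as % of stimuli presented.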
# Rattus norvegicus [4] = assay: Rotarod response in rat to assess muscular incoordination (following p.o. dosing); assay type: functional
# Summary of the method: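 Male Olac-Wistar rats (140-150 g), five per group, fed ad libitum, dosed orally. Tested 1 and 2 h later on a horizontal rod (2 rpm, 32 mm diameter), maximum 30 s. Mean time compared with vehicle controls by Mann-Whitney U test, significant at p < 0.05.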
# [5] = biological target: Muscarinic acetylcholine receptor; assay: Compound was evaluated for the inhibition of [3H]QNB binding to Muscarinic acetylcholine receptor from male Olac rat brain.
# [6] = biological target: D(2) dopamine receptor (Bos taurus) (UniProt P20288); assay: Inhibition of [3H]spiperone binding to Dopamine receptor D2 from calf caudate
# Mus musculus [7] = assay: Dose below which no catalepsy was observed at any time period (following p.o. dosing); assay type: functional
# Summary of the method: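 CFW mice (21-23 g), three per group, dosed orally in water or 0.5% carboxymethylcellulose. Checked at 0.25, 2.5 and 5.0 h for holding one hind limb on a 2-cm rubber bung and staying on a vertical grid, judged against a control by a trained observer.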
# Mus musculus [8] = assay: Compound administered perorally was evaluated for the hypothermia (rectal temperature) in mice; assay type: functional; summary of the method: as §2
# [9] = biological target: D(2) dopamine receptor (Bos taurus) (UniProt P20288); assay: Inhibition of [3H]spiperone binding to dopamine receptor D2 from calf caudate
# Rattus norvegicus [10] = species on record: Rattus norvegicus; assay: compound behavior in rat; assay type: functional; design: unit not given here; summary of the method: as §1
# [11] = biological target: Muscarinic acetylcholine receptor; assay: Inhibition of [3H]QNB binding to muscarinic cholinergic receptor from male Olac rat brain.
# Rattus norvegicus [12] = assay: The compound was evaluated for the anticonflict behavior in male wistar rats as rate of responses (reward) following dose of 40 mg/kg po; assay type: functional
# Summary of the method: (§3)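 Male Wistar rats on 23-h food deprivation, water ad libitum, trained to lever-press for food on continuous reinforcement until stable. Compound or vehicle given orally in randomized sequence 60 min before testing. Responses/min were recorded in reward, timeout and conflict components. Differences from control were tested by Wilcoxon test.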
# Rattus norvegicus [13] = assay: The compound was evaluated for the anticonflict behavior in male wistar rats as rate of responses (reward) following dose of 20 mg/kg po; assay type: functional; design: unit: responses/min; summary of the method: as §3
# Rattus norvegicus [14] = assay: The compound was evaluated for the anticonflict behavior in male wistar rats as rate of responses (reward) following dose of 0 mg/kg po; assay type: functional; design: unit: responses/min; summary of the method: as §3
# Rattus norvegicus [15] = assay: The compound was evaluated for the anticonflict behavior in male wistar rats as rate of responses (timeout) following dose of 40 mg/kg po; assay type: functional; summary of the method: as §3
# Rattus norvegicus [16] = assay: The compound was evaluated for the anticonflict behavior in male wistar rats as rate of responses (conflic) following dose of 20 mg/kg po; assay type: functional; design: unit: responses/min; summary of the method: as §3
# Rattus norvegicus [17] = assay: The compound was evaluated for the anticonflict behavior in male wistar rats as rate of responses (reward) following dose of 10 mg/kg po; assay type: functional; design: unit: responses/min; summary of the method: as §3
# Rattus norvegicus [18] = assay: The compound was evaluated for the anticonflict behavior in male wistar rats as rate of responses (conflict) following dose of 10 mg/kg po; assay type: functional; design: unit: responses/min; summary of the method: as §3
# Rattus norvegicus [19] = assay: The compound was evaluated for the anticonflict behavior in male wistar rats as rate of responses (conflict) following dose of 0 mg/kg po; assay type: functional; design: unit: responses/min; summary of the method: as §3
# Rattus norvegicus [20] = assay: The compound was evaluated for the anticonflict behavior in male wistar rats as rate of responses (conflict) following dose of 40 mg/kg po; assay type: functional; summary of the method: as §3
# Rattus norvegicus [21] = assay: The compound was evaluated for the anticonflict behavior in male wistar rats as rate of responses (timeout) following dose of 5.0 mg/kg po; assay type: functional; design: unit: responses/min; summary of the method: as §3
# Rattus norvegicus [22] = assay: The compound was evaluated for the anticonflict behavior in male wistar rats as rate of responses (timeout) following dose of 2.5 mg/kg po; assay type: functional; summary of the method: as §3
# Rattus norvegicus [23] = assay: The compound was evaluated for the anticonflict behavior in male wistar rats as rate of responses (reward) following dose of 2.5 mg/kg po; assay type: functional; summary of the method: as §3
# Rattus norvegicus [24] = assay: The compound was evaluated for the anticonflict behavior in male wistar rats as rate of responses (conflict) following dose of 2.5 mg/kg po; assay type: functional; summary of the method: as §3
# Rattus norvegicus [25] = assay: The compound was evaluated for the anticonflict behavior in male wistar rats as rate of responses (reward) following dose of 5.0 mg/kg po; assay type: functional; design: unit: responses/min; summary of the method: as §3
# Rattus norvegicus [26] = assay: The compound was evaluated for the anticonflict behavior in male wistar rats as rate of responses (timeout) following dose of 10 mg/kg po; assay type: functional; design: unit: responses/min; summary of the method: as §3
# Rattus norvegicus [27] = assay: The compound was evaluated for the anticonflict behavior in male wistar rats as rate of responses (timeout) following dose of 20 mg/kg po; assay type: functional; design: unit: responses/min; summary of the method: as §3
# Rattus norvegicus [28] = assay: The compound was evaluated for the anticonflict behavior in male wistar rats as rate of responses (conflict) following dose of 5.0 mg/kg po; assay type: functional; design: unit: responses/min; summary of the method: as §3
# Rattus norvegicus [29] = assay: The compound was evaluated for the anticonflict behavior in male wistar rats as rate of responses (timeout) following dose of 0 mg/kg po; assay type: functional; summary of the method: as §3
SMILES,Activity (Rattus norvegicus [1]),EDmin (Mus musculus [2]) [mg/kg],ED (Rattus norvegicus [3]) [mg/kg],ED (Rattus norvegicus [4]) [mg/kg],IC50 [5] [µM],IC50 [6] [µM],EDmin (Mus musculus [7]) [mg/kg],EDmin (Mus musculus [8]) [mg/kg],IC50 [9] [µM],Activity (Rattus norvegicus [10]),IC50 [11] [µM],other results
CC(C)n1cc2c(n1)Nc1ccc(F)cc1N=C2N1CCN(C)CC1,>50,50,25,40,7.2,1.1,200,–,–,–,–,–
CN1CCN(C2=Nc3ccccc3Nc3nn(C)cc32)CC1,50,50,>50,>50,38,6.3,200,–,–,–,–,–
Cn1cc2c(n1)Nc1ccc(F)cc1N=C2N1CCNCC1,–,200,>50,>50,> 10,5.2,>400,–,–,–,–,–
CCCn1cc2c(n1)Nc1ccc(F)cc1N=C2N1CCN(C)CC1,>50,25,40,50,16,0.18,200,–,–,–,–,–
CN1CCN(C2=Nc3ccccc3Nc3c2cnn3C)CC1,>50,>400,>50,>50,> 100,1500,>400,–,–,–,–,–
CCCCCCn1cc2c(n1)Nc1ccc(F)cc1N=C2N1CCN(C)CC1.Cl,–,–,>50,>50,–,–,>400,100,0.7,>50,18,–
CN1CCN(C2=Nc3cc(Cl)ccc3Nc3nn(C)cc32)CC1,–,–,10,>10,–,–,12.5,0.8,0.68,>25,8.9,Activity (Rattus norvegicus [12]): 14.1; Activity (Rattus norvegicus [13]): 5.4; Activity (Rattus norvegicus [14]): 24.9; Activity (Rattus norvegicus [15]): 4.6; Activity (Rattus norvegicus [16]): 7.8; Activity (Rattus norvegicus [17]): 26.3; Activity (Rattus norvegicus [18]): 8.1; Activity (Rattus norvegicus [19]): 1.1; Activity (Rattus norvegicus [20]): 4.8; Activity (Rattus norvegicus [21]): 7.9; Activity (Rattus norvegicus [22]): 9.3; Activity (Rattus norvegicus [23]): 24.9; Activity (Rattus norvegicus [24]): 5.6; Activity (Rattus norvegicus [25]): 27.5; Activity (Rattus norvegicus [26]): 6.5; Activity (Rattus norvegicus [27]): 9.6; Activity (Rattus norvegicus [28]): 6; Activity (Rattus norvegicus [29]): 2.1
CN1CCN(C2=Nc3cc(Br)ccc3Nc3nn(C)cc32)CC1,–,–,>5,>10,> 10,0.68,25,12.5,–,–,–,Activity (Rattus norvegicus [13]): 14.1; Activity (Rattus norvegicus [14]): 18.7; Activity (Rattus norvegicus [16]): 4.1; Activity (Rattus norvegicus [17]): 23; Activity (Rattus norvegicus [18]): 5; Activity (Rattus norvegicus [19]): 0.5; Activity (Rattus norvegicus [21]): 6; Activity (Rattus norvegicus [22]): 2.1; Activity (Rattus norvegicus [23]): 21.9; Activity (Rattus norvegicus [24]): 2.2; Activity (Rattus norvegicus [25]): 22.1; Activity (Rattus norvegicus [26]): 8; Activity (Rattus norvegicus [27]): 4.4; Activity (Rattus norvegicus [28]): 2.6; Activity (Rattus norvegicus [29]): 2
CCn1cc2c(n1)Nc1ccc(F)cc1N=C2N1CCN(C)CC1,–,–,50,>40,–,–,>400,6,3.3,50,14,–
Cc1c2c(nn1C)Nc1ccc(F)cc1N=C2N1CCN(C)CC1,–,–,>50,>50,–,–,200,25,97,50,3.2,–
CN1CCN(C2=Nc3ccc(F)cc3Nc3nn(C)cc32)CC1,–,–,>20,>40,–,–,100,1.6,2.6,>50,43,–
Cc1ccc2c(c1)Nc1nn(C)cc1C(N1CCN(C)CC1)=N2,>50,–,>50,>50,> 100,5.6,>400,200,–,–,–,–
CNC1=Nc2ccc(Cl)cc2C(c2ccccc2)=[N+]([O-])C1 [CHLORDIAZEPOXIDE],–,–,–,–,–,–,–,–,–,–,–,Activity (Rattus norvegicus [13]): 54.3; Activity (Rattus norvegicus [14]): 70.2; Activity (Rattus norvegicus [16]): 3.3; Activity (Rattus norvegicus [17]): 68.8; Activity (Rattus norvegicus [18]): 4.2; Activity (Rattus norvegicus [19]): 0.6; Activity (Rattus norvegicus [21]): 2.2; Activity (Rattus norvegicus [25]): 70.8; Activity (Rattus norvegicus [26]): 3.4; Activity (Rattus norvegicus [27]): 3.7; Activity (Rattus norvegicus [28]): 1.9; Activity (Rattus norvegicus [29]): 1.4
CN1CCN(C2=Nc3cc(Cl)ccc3Nc3ccccc32)CC1 [CLOZAPINE],80,50,30,40,–,–,100,–,–,–,–,–
Cc1cc2c(s1)Nc1ccc(F)cc1N=C2N1CCN(C)CC1 [FLUMEZAPINE],–,–,5,10,–,–,6.25,1.6,–,20,–,–
